# Reference: ChEMBL document CHEMBL5136968, “Posttranslational modifications of α-conotoxins: sulfotyrosine and C-terminal amidation stabilise structures and increase acetylcholine receptor binding” (RSC Med Chem, 2021)
# Positions of bridges follow the written chain, without caps; N, C: chain ends. Non-standard residues stand in square brackets, D forms with d. Residues, ends and D or L forms follow the SMILES beside them. sY = N[C@@H](Cc1ccc(OS(=O)(=O)O)cc1)C(=O)O
# How the values were obtained:
# [1] = target: Acetylcholine-binding protein (Lymnaea stagnalis, UniProt P58154); experiment: Displacement of [3H]-epibatidine from Lymnaea stagnalis Acetylcholine-binding protein measured after 1 hr by liquid scintillation counter
# Sequence of Acetylcholine-binding protein (P58154 whole entry): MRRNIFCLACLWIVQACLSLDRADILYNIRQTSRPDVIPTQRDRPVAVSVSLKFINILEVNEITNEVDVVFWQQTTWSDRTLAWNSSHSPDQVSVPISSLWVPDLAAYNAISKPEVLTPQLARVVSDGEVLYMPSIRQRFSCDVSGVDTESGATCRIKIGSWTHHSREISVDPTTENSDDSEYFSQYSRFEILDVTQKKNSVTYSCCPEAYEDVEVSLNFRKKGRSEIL
# In short: (§1)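 Recombinant AChBP expressed in E. coli (IPTG induction, 16 °C), coated onto wells at 1 ng μL−1. Incubated 1 h at 4 °C with [3H]-epibatidine (1 nM final) and increasing peptide in PBS with 0.05% BSA. Unbound ligand washed off; bound radioactivity counted by liquid scintillation. One-site competition fit gives Ki. Triplicate, three independent experiments; pKi as mean with 95% CI.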
# [2] = Displacement of [3H]-epibatidine from Aplysia californica Acetylcholine-binding protein measured after 1 hr by liquid scintillation counter; in short: as §1
smiles,measurement,setting,value
"CC(C)C[C@@H]1NC(=O)[C@H](CO)NC(=O)[C@@H]2CSSC[C@@H](C(=O)O)NC(=O)[C@H](Cc3ccc(O)cc3)NC(=O)[C@H](CC(=O)O)NC(=O)[C@@H]3CCCN3C(=O)[C@H](CC(N)=O)NC(=O)[C@H](CC(N)=O)NC(=O)[C@H](C)NC(=O)[C@H](C)NC(=O)[C@H](CSSC[C@H](NC(=O)CN)C(=O)N2)NC(=O)[C@@H]2CCCN2C(=O)[C@@H]2CCCN2C1=O (H-GCCSLPPCAANNPDYC-OH; disulfide 2-8, 3-16)",Ki,[1],> 100 µM
same,pKi,[2],7.51
"CC(C)C[C@@H]1NC(=O)[C@H](CO)NC(=O)[C@@H]2CSSC[C@@H](C(N)=O)NC(=O)[C@H](Cc3ccc(O)cc3)NC(=O)[C@H](CC(=O)O)NC(=O)[C@@H]3CCCN3C(=O)[C@H](CC(N)=O)NC(=O)[C@H](CC(N)=O)NC(=O)[C@H](C)NC(=O)[C@H](C)NC(=O)[C@H](CSSC[C@H](NC(=O)CN)C(=O)N2)NC(=O)[C@@H]2CCCN2C(=O)[C@@H]2CCCN2C1=O (H-GCCSLPPCAANNPDYC-NH2; disulfide 2-8, 3-16)",Ki,[1],9.12 µM
same,pKi,[2],8.85
"CC(C)C[C@@H]1NC(=O)[C@H](CO)NC(=O)[C@@H]2CSSC[C@@H](C(=O)O)NC(=O)[C@H](Cc3ccc(OS(=O)(=O)O)cc3)NC(=O)[C@H](CC(=O)O)NC(=O)[C@@H]3CCCN3C(=O)[C@H](CC(N)=O)NC(=O)[C@H](CC(N)=O)NC(=O)[C@H](C)NC(=O)[C@H](C)NC(=O)[C@H](CSSC[C@H](NC(=O)CN)C(=O)N2)NC(=O)[C@@H]2CCCN2C(=O)[C@@H]2CCCN2C1=O (H-GCCSLPPCAANNPD[sY]C-OH; disulfide 2-8, 3-16)",Ki,[1],> 100 µM
same,pKi,[2],8.33
"CC(C)C[C@@H]1NC(=O)[C@H](CO)NC(=O)[C@@H]2CSSC[C@@H](C(N)=O)NC(=O)[C@H](Cc3ccc(OS(=O)(=O)O)cc3)NC(=O)[C@H](CC(=O)O)NC(=O)[C@@H]3CCCN3C(=O)[C@H](CC(N)=O)NC(=O)[C@H](CC(N)=O)NC(=O)[C@H](C)NC(=O)[C@H](C)NC(=O)[C@H](CSSC[C@H](NC(=O)CN)C(=O)N2)NC(=O)[C@@H]2CCCN2C(=O)[C@@H]2CCCN2C1=O (H-GCCSLPPCAANNPD[sY]C-NH2; disulfide 2-8, 3-16)",Ki,[1],3.8 µM
same,pKi,[2],8.92
